This is an account of results in ChEMBL document CHEMBL4673386, “The Bicyclic Form of galacto-Noeurostegine Is a Potent Inhibitor of β-Galactocerebrosidase” (ACS Med Chem Lett, 2021).

Some results are limits rather than exact numbers.

For assay [1], the target named is T1, Galactocerebrosidase (Mus musculus, UniProt P54818).
T1 sequence (P54818 whole entry): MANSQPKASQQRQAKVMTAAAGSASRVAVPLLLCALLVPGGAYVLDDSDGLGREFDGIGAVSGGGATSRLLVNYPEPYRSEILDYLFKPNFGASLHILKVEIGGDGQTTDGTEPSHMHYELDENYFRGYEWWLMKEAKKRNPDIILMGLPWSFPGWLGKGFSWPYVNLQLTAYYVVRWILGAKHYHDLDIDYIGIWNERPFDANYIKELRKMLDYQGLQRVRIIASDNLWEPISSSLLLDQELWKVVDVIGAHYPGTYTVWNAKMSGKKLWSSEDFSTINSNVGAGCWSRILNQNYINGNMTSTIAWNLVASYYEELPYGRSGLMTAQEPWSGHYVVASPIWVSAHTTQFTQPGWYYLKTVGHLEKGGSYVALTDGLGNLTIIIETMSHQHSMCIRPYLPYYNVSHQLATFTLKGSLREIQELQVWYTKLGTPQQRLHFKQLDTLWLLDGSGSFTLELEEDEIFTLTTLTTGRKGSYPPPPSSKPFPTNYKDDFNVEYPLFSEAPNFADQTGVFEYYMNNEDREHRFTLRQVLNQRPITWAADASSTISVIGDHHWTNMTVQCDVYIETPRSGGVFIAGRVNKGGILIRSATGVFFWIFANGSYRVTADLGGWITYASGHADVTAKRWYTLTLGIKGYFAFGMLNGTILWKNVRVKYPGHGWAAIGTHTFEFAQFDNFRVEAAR
The assay is described as follows: Inhibition of mouse N-terminal His6-tagged GALC expressed in HEK293T cells using p-nitrophenyl-beta-D-galactopyranoside as substrate.

Assay [2] is described as follows: Inhibition of green coffee beans beta-galactosidase using […] as substrate preincubated for 30 mins followed by substrate addition by UV-vis spectrophotometry analysis. More on the design: species or system Coffea arabica.
The nature of assay [3]: Inhibition of Aspergillus oryzae beta-galactosidase using […] as substrate preincubated for 30 mins followed by substrate addition by UV-vis spectrophotometry analysis.
Assay [4] in a line: Inhibition of Escherichia coli beta-galactosidase using […] as substrate preincubated for 30 mins followed by substrate addition by UV-vis spectrophotometry analysis.
Assay [5] deals with T2, Galactocerebrosidase (Mus musculus) (UniProt P54818).
T2 sequence (whole entry): T1 sequence (P54818 whole entry)
The experiment in a line: Stabilization of mouse N-terminal His6-tagged GALC expressed in HEK293T cells assessed as change in melting temperature at pH 5.6 by differential scanning fluorimetry. The assay is classed as cell-based. Put shortly: (§1)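 GALC thermal melt curves recorded with and without ligand at 0.5 mM, at pH values from 4.6 to 7.4. Tm is read from each curve, and ΔTm is taken against GALC alone at the same pH. Runs were done in triplicate.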

Assay [6] concerns the target T2, Galactocerebrosidase (Mus musculus). The assay is described as follows: Stabilization of mouse N-terminal His6-tagged GALC expressed in HEK293T cells assessed as change in melting temperature at pH 7.4 by differential scanning fluorimetry. The assay is classed as cell-based. Put shortly:
as §1

The target is the same in assay [7]. The experiment in a line: Stabilization of mouse N-terminal His6-tagged GALC expressed in HEK293T cells assessed as change in melting temperature at pH 6.6 by differential scanning fluorimetry. The assay is classed as cell-based. Put shortly:
as §1
Background: DSF heats the sample and reads unfolding from a dye or from intrinsic fluorescence.

Assay [8] shares this target. The assay is described as follows: Stabilization of mouse N-terminal His6-tagged GALC expressed in HEK293T cells assessed as melting temperature at 0.5 mM at pH 7.4 by differential scanning fluorimetry (reference value: 53.4 degreeC). It counts as cell-based. The essentials: as §1
Assay [9] has the same target. The assay is described as follows: Stabilization of mouse N-terminal His6-tagged GALC expressed in HEK293T cells assessed as melting temperature at 0.5 mM at pH 6.6 by differential scanning fluorimetry (reference value: 59.6 degreeC). It counts as cell-based. Put shortly: as §1
Assay [10] has the same target. The experiment in a line: Stabilization of mouse N-terminal His6-tagged GALC expressed in HEK293T cells assessed as melting temperature at 0.5 mM at pH 4.6 by differential scanning fluorimetry (reference value: 62.2 degreeC). It counts as cell-based. The essentials:
as §1

Assay [11] shares this target. The assay is described as follows: Stabilization of mouse N-terminal His6-tagged GALC expressed in HEK293T cells assessed as change in melting temperature at pH 4.6 by differential scanning fluorimetry. The assay is classed as cell-based. Put shortly:
as §1

For assay [12] the target is unchanged. The experiment in a line: Stabilization of mouse N-terminal His6-tagged GALC expressed in HEK293T cells assessed as melting temperature at 0.5 mM at pH 5.6 by differential scanning fluorimetry (reference value: 62.8 degreeC). The assay is classed as cell-based. Put shortly:
as §1

Consider `OC[C@@H]1[C@H](O)[C@H](O)[C@@H]2CC[C@H]1N2`, for which the Ki (commonly the dissociation constant of the complex between target and ligand, obtained from inhibition or displacement) was 2300 µM in assay [1], greater than 1000 µM in assay [2], 0.13 µM in [3] and greater than 1000 µM in [4].
Consider `OC[C@@H]1[C@H](O)[C@H](O)[C@]2(O)CC[C@H]1N2`, for which the inhibition constant (Ki) in assay [1] is 7 µM; in assay [2], greater than 1000 µM; in assay [3], 0.031 µM; in assay [4], greater than 1000 µM. Further, the ΔTm – broadly, the shift of the melting midpoint relative to a reference – stood at 5.2 °C in assay [5], 1.4 °C in assay [6], 5.4 °C in assay [7] and 5.8 °C in assay [11]. Moreover, the Tm came out at 54.8 °C in [8], 65 °C in assay [9], 68 °C in assay [10] and 68 °C in [12].
